This is an account of results in ChEMBL document CHEMBL1154375, “Novel dehydroepiandrosterone derivatives with antiapoptotic, neuroprotective activity” (J Med Chem, 2009).

Data set [1] is described as follows: Displacement of [3H]DHEA from DHEA-binding site in rat PC12 cell membranes by […] counting. Details: species or system Membrane. To be noted: pc-12. For orientation: Loss of bound radioactivity is the signal in a displacement assay; it reports binding, not function.
For data set [2], the target named is T1, Estrogen receptor (Homo sapiens) (UniProt P03372).
T1 sequence (whole entry): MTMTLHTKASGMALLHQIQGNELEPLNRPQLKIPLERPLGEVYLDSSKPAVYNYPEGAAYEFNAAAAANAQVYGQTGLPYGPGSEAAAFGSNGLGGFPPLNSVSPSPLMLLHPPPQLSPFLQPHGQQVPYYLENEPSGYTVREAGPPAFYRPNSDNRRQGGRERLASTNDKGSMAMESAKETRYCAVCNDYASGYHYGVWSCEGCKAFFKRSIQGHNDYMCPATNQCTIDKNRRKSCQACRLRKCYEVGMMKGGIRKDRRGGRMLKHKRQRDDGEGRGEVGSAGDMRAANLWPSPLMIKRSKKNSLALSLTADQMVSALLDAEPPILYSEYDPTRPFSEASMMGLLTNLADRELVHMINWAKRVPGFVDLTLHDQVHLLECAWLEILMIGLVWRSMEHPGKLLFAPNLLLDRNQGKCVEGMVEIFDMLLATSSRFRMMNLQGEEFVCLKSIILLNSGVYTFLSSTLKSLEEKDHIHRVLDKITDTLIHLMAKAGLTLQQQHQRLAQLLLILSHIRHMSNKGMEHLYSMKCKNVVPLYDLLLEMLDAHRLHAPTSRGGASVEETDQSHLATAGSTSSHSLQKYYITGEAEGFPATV
Briefly: Antagonist activity at ERalpha in human MCF7:D5L cells assessed as inhibition of ERE-dependent luciferase expression at 1 uM relative to ICI-182780. It is filed as functional, cell-based.

Data set [3] relates to PC-12. As to the kind of experiment: Neuroprotective activity in rat PC12 cells assessed as inhibition of serum deprivation-induced apoptosis after 24 hrs by FACS flow cytometry. It is filed as functional, cell-based. Summed up: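 PC12 cells (10^6/well) 24 h in serum-free medium with BSA plus 100 nM steroid; stained with 2 μg/mL annexin V-FITC (10 min, dark, HEPES/CaCl2 buffer pH 7.4) and propidium iodide, analysed by flow cytometry within 20 min, 10000 cells per treatment; at least four experiments in triplicate.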
(A flow cytometer gives signals particle by particle.)

The target of data set [4] is T1, Estrogen receptor (Homo sapiens). As to the kind of experiment: Agonist activity at estrogen receptor in human Ishikawa cells assessed as induction of ERE-dependent alkaline phosphatase level at 1 uM relative to estradiol. The class given is functional, cell-based.
Data set [5] has the same target. Briefly: Antagonist activity at estrogen receptor in human Ishikawa cells assessed as inhibition of ERE-dependent alkaline phosphatase levels at 1 uM relative to ICI-182780. It is filed as functional, cell-based. Details: scale not given: the % may be the effect or the level left.
Data set [6] deals with PC-12. Briefly: Cytotoxicity against rat PC12 cells at 0.1 to 10 uM after 24 to 72 hrs by MTT assay. It is filed as cell-based. The note with it: pc-12, 10 µM. Summed up:
(§1)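 Seeded at 2×10^4 cells/mL in serum-containing medium (PC12: RPMI 1640, 10% horse serum, 5% FBS; HEK293 and HT22: DMEM, 10% FBS) for 24 h, then 0.1, 1 or 10 μM compound for 24, 48 or 72 h. MTT 5 mg/mL, 4 h, 37 °C; DMSO-dissolved formazan read at 570 nm; % of untreated control; three replicates, three experiments.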

The target in data set [7] is Estrogen receptor beta (Homo sapiens) (UniProt Q92731). As to the kind of experiment: Agonist activity at ERbeta in HEK293 cells assessed as induction of ERE-dependent luciferase expression at 1 uM relative to estradiol. It is filed as functional, cell-based.
Data set [8] deals with T1, Estrogen receptor (Homo sapiens). As to the kind of experiment: Agonist activity at ERalpha in human MCF7:D5L cells assessed as induction of ERE-dependent luciferase expression at 1 uM relative to estradiol. The class given is functional, cell-based.
Data set [9] relates to PC-12. Briefly: Neuroprotective activity against serum deprivation-induced apoptosis in rat PC12 cells assessed as increase in antiapoptotic protein Bcl2 levels at 10 nM after 12 hrs by Western blot. The class given is functional, cell-based. Summed up: (§2)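 PC12 cells cultured 12 h in serum-free medium (0.1% BSA, 10 nM haloperidol) with 10 nM steroid; total protein extracts Western blotted for Bcl-2 or Bcl-xL, band intensity by densitometry normalized to actin; % of control; three independent experiments.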

The target of data set [10] is Estrogen receptor beta (Homo sapiens) (UniProt Q92731). Briefly: Antagonist activity at ERbeta in HEK293 cells assessed as inhibition of ERE-dependent luciferase expression at 1 uM relative to ICI-182780. It is filed as functional, cell-based. Details: scale not given: the % may be the effect or the level left.
Data set [11] has as its system PC-12. Briefly: Neuroprotective activity in rat PC12 cells assessed as inhibition of serum deprivation-induced apoptosis after 24 hrs by APO Percentage apoptosis assay. It is filed as functional, cell-based. To be noted: PC-12, 24 h.
Another data set deals with MCF7. As to the kind of experiment: Induction of human MCF7 cells growth containing endogenous ERalpha receptor at 1 uM by MTT assay relative to estradiol. It is filed as functional. Summed up: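 Breast cancer cells at 8000/well in phenol red-free MEM, 1 μg/mL insulin, 5% charcoal-stripped FBS; after 72 h, 96 h exposure; MTT formazan at 550 nm.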
A general note: Tetrazolium dyes change colour on reduction, which living cells bring about.

For data set [12], the system named is PC-12. Briefly: Neuroprotective activity against serum deprivation-induced apoptosis in rat PC12 cells assessed as increase in antiapoptotic protein Bcl-XL levels at 10 nM after 12 hrs by Western blot. The class given is functional, cell-based. Summed up:
as §2

A further data set has as its system Ishikawa. Briefly: Induction of human Ishikawa cells growth containing endogenous ERalpha receptor at 1 uM by MTT assay relative to estradiol. It is filed as functional, cell-based. Summed up:
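Endometrial cells at 8000/well in phenol red-free MEM, 1 μg/mL insulin, 5% charcoal-stripped FBS; compound added 24 h after plating, 96 h exposure; MTT at 550 nm.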

The next data set concerns HEK293. Briefly: Cytotoxicity against HEK293 cells at 0.1 to 10 uM after 24 to 72 hrs by MTT assay. The note with it: human, hek293, 10 µM. It is filed as cell-based. Summed up: as §1
The test system of another data set is LNCaP. Briefly: Induction of human LNCAP cells growth containing endogenous […] receptor at 1 uM by MTT assay relative to estradiol. It is filed as functional, cell-based. Summed up:
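Prostate cells at 5000/well on polylysine-coated wells in phenol red-free RPMI with 10% charcoal-stripped FBS; after 72 h, 96 h exposure; MTT at 550 nm.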

Data set [13] can be described thus: Cytotoxicity against mouse HT22 cells at 0.1 to 10 uM after 24 to 72 hrs by MTT assay. It is filed as cell-based. To be noted: ht-22, 10 µM. Summed up: as §1
Data set [14] deals with PC-12. As to the kind of experiment: Neuroprotective activity in rat PC12 cells assessed as inhibition of serum deprivation-induced apoptosis at 100 nM after 24 hrs by APO Percentage apoptosis assay. The class given is functional, cell-based. Summed up: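 PC12 cells cultured 24 h in serum-free medium with BSA and 10 nM haloperidol plus 100 nM steroid. Apoptotic cells stained with APOPercentage dye, dye released and read at 550 nm (reference 620 nm); expressed relative to serum-free control; at least four experiments in triplicate.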

In data set [15] the test system is PC-12. Briefly: Induction of dopamine release in rat PC12 cells at 10 nM after 24 hrs mins by radioimmunoassay. It is filed as functional, cell-based. Summed up:
(§3)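 PC12 cells at 10^6/well on poly(L-lysine) exposed to 10 nM steroid in serum-free medium for 5–30 min or 3–48 h; 1 mL supernatant acidified with 0.1 M HCl; dopamine measured by 125I radioimmunoassay after COMT conversion to 3-methoxytyramine and acylation. Expressed as % of untreated cells; four independent experiments.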

For data set [16], the system named is PC-12. As to the kind of experiment: Induction of tyrosine hydroxylase mRNA expression in rat PC12 cells at 10 nM after 6 hrs mins by RT-PCR. The class given is functional, cell-based. Summed up: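 PC12 cells incubated 6 h with 10 nM steroid; TH mRNA measured by RT-PCR, 33 cycles, 368 bp product on 2% agarose gel, normalized to GAPDH mRNA.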
Data set [17] deals with PC-12. Briefly: Induction of dopamine release in rat PC12 cells at 10 nM after 10 mins by radioimmunoassay relative to control. It is filed as functional. Summed up: as §3

Structures are written as SMILES. Active and inactive are the calls of the source. No cut-off for these calls is given here.

Chain of Estrogen receptor beta (Homo sapiens) (Q92731 whole entry): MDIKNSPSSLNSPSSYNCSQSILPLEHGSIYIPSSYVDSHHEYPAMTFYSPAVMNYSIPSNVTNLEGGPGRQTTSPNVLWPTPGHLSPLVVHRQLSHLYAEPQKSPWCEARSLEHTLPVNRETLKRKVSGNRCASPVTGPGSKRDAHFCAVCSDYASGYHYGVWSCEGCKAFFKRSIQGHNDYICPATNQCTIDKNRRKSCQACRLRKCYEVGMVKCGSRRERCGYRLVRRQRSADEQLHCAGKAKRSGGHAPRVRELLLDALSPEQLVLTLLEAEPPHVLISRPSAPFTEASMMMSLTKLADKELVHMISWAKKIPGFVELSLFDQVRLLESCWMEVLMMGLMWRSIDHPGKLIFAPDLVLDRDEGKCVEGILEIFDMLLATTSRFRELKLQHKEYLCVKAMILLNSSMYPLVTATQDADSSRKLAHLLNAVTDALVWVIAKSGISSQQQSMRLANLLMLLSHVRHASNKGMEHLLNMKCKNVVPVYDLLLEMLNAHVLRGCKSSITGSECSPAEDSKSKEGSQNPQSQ

`C[C@]12CC[C@H](O)CC1=CC[C@@H]1[C@@H]2CC[C@@]2(C)[C@H]1CC[C@]21O[C@H]1CO`: the IC50 came out at 0.11 nM in data set [1] and 99 nM with PC-12 [11]. Besides, the outcome in data set [2], in data set [4], in data set [5], in data set [7], in data set [8] and in [10] was inactive. For the same molecule, the result in the data set on MCF7, in the data set on Ishikawa and in the data set with LNCaP was inactive. In addition, the outcome in the data set on PC-12 [3], in the data set on PC-12 [9] and with PC-12 [12] was Active. For the same molecule, the Activity entry (in the data set on PC-12 [6]; in the data set with HEK293; in data set [13]) was “Non-toxic” each time.

On to `C[C@]12CC[C@@](O)(CC#N)CC1=CC[C@@H]1[C@@H]2CC[C@]2(C)C(=O)CC[C@@H]12`, for which, in the data set on PC-12 [14], the inhibition result was “inactive”.

As for `CO[C@H]1CC[C@H]2[C@@H]3CC=C4C[C@@H](O)CC[C@]4(C)[C@H]3CC[C@]12C`, the inhibition result with PC-12 [14] is “inactive”.

Turning to `COC[C@]1(O)CC[C@@]2(C)C(=CC[C@@H]3[C@@H]2CC[C@]2(C)C(=O)CC[C@@H]32)C1`, the inhibition result with PC-12 [14] is “inactive”.

Take `C[C@]12CC[C@H](O)CC1=CC[C@@H]1[C@@H]2CC[C@@]2(C)[C@H]1CC[C@@]21CO1`: the IC50 is 0.04 nM in data set [1] and 0.19 nM with PC-12 [11]. Moreover, the outcome in the data set with PC-12 [15], in the data set with PC-12 [3], with PC-12 [16], in the data set on PC-12 [9] and in the data set with PC-12 [12] was Active. Moreover, the result (in [2]; in [5]; in data set [7]; in data set [10]; in the data set on Ishikawa; with LNCaP) was inactive. The Activity is 22% in [4]; “Non-toxic” in the data set on PC-12 [6]; 29% in data set [8]; 33% in the data set on MCF7; “Non-toxic” in the data set with HEK293; “Non-toxic” in data set [13]. Besides, in the data set with PC-12 [17], the “fold change (FC)” value stood at 2.

As to `C[C@@]1(O)CC[C@@]2(C)C(=CC[C@@H]3[C@@H]2CC[C@]2(C)C(=O)CC[C@@H]32)C1`, in the data set with PC-12 [14], the inhibition entry is “inactive”.

As for `C[C@]12CC[C@H](O)CC1=CC[C@@H]1[C@@H]2CC[C@]2(C)C(=O)CC[C@@H]12` [PRASTERONE], the figures for the 50% inhibitory concentration (IC50) (in data set [1]; in the data set on PC-12 [11]) were 1.65 nM and 0.29 nM, respectively.

As for `C[C@]12CC[C@@](O)(CN=[N+]=[N-])CC1=CC[C@@H]1[C@@H]2CC[C@]2(C)C(=O)CC[C@@H]12`, the inhibition result in the data set on PC-12 [14] was “inactive”.

As for `CCCC[C@@]1(O)CC[C@@]2(C)C(=CC[C@@H]3[C@@H]2CC[C@]2(C)C(=O)CC[C@@H]32)C1`, the inhibition entry in the data set with PC-12 [14] is “inactive”.

Consider `C[C@]1(O)CC[C@@]2(C)C(=CC[C@@H]3[C@@H]2CC[C@]2(C)C(=O)CC[C@@H]32)C1`, for which the inhibition result in the data set on PC-12 [14] was “inactive”.

`C[C@]12CC[C@H](O)CC1=CC[C@@H]1[C@@H]2CC[C@@]2(C)[C@H]1CC[C@]21O[C@@H]1CO`: the IC50 was 18.6 nM in data set [1] and 6.4 nM in the data set on PC-12 [11]. In addition, the outcome in the data set with PC-12 [15], in the data set on PC-12 [3], in the data set on PC-12 [16], in the data set with PC-12 [9] and in the data set with PC-12 [12] was Active. Also, the outcome (in [2]; in data set [4]; in data set [7]; in data set [8]; with MCF7; with Ishikawa) was inactive. Also, the result in the data set with LNCaP was inactive. The Activity was 24% in data set [5]; “Non-toxic” in the data set on PC-12 [6]; 31% in [10]; “Non-toxic” with HEK293; “Non-toxic” in data set [13]. The “fold change (FC)” value in the data set on PC-12 [17] is recorded as 2.

By IC50 is commonly meant the concentration that inhibits the measured activity by half.
